Screening data deposited in PubChem by Broad Institute.
DENV2 CPE: inhibitors of DENV2 cytopathic effect, primary screen, cell-based, plate reader, single concentration. DENV2-infected cells, cytopathic effect rescue. CPE inhibition, % at 9.99 µM. actives 1.7% (n = 350,000); in the data active = CPE inhibition above about 20%, passing the limit was not always enough; tested in BHK-21 cells;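 note: 0% = median of neutral control wells and 100% = median of positive control wells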
SIRT5 inh: SIRT5 desuccinylase inhibitors, primary screen, biochemical, fluorescence imaging, single point, set 5 | NAD-dependent protein deacylase sirtuin-5, mitochondrial (Homo sapiens), Q9NXA8 | Purified SirT5, succinyl-peptide AMC, trypsin-coupled fluorescence | inhibition, % at 15 µM | actives 1.1% (n = 330,000); in the data active = inhibition above about 15%
E-sel inducer: E-selectin induction in HUVECs, primary screen, imaging, HUVEC, immunofluorescence imaging, single point | P16581 | normalized: neutral wells 0, TNF-alpha wells 100 | activation, % at 7.58 µM | actives 0.37% (n = 260,000) | AID 686992, 2013;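 active = mean E-selectin-positive cell signal at least 10% of the positive control, reached in at least 60% of replicates, without over 20% cell loss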
Target sequence (P16581 whole entry, looked up): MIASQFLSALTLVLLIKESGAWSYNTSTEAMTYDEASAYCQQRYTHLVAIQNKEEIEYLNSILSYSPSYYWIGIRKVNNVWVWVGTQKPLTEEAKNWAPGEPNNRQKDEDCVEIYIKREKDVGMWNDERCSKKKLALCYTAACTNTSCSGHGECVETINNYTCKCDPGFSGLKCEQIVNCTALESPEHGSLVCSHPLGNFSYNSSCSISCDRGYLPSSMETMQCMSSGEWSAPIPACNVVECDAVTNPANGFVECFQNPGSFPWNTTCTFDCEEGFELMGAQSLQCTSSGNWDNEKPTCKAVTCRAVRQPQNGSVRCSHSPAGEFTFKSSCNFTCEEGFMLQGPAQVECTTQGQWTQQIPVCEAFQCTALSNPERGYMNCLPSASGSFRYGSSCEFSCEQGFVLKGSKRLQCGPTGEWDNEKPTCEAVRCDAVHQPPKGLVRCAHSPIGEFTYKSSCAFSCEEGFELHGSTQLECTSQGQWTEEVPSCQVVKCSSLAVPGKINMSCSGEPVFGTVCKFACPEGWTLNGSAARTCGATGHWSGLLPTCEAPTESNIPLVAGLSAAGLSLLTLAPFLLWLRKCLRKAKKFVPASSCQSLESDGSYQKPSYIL
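Material: HUVEC primary endothelial cells; Amount: 3,000 cells per well; Dosing: single concentration; Medium: EGM-2 growth medium on 0.1% gelatin-coated wells; Read-out basis: percent E-selectin-positive cells; Signal: immunofluorescence imaging; Control set: TNF-alpha, DMSO.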
* marks the source's active call; other numbers are inactive results. A selection: hits, their analogues and other compounds. The true share with any hit is near 2.8%.

For CC(=O)N1[C@H](CO)[C@@H](c2ccccc2)C12CN(C(=O)c1ccc3c(c1)OCO3)C2 the results were DENV2 CPE 55.3*, SIRT5 inh -0.2 and E-sel inducer -0.2.
Screening Cc1ccc(S(=O)(=O)N(C)C[C@@H]2OCCCC[C@@H](C)Oc3ccc(NS(=O)(=O)c4ccc(Cl)cc4)cc3C(=O)N([C@H](C)CO)C[C@H]2C)cc1 returned DENV2 CPE -7.4, SIRT5 inh 23.4* and E-sel inducer 0.2.
For OC(CSc1nnnn1-c1ccccc1)Cn1c2ccccc2c2ccccc21 (stereo unspecified) the results were DENV2 CPE 21.2* and E-sel inducer -0.1.
Cc1ccc(-c2nc3ncccn3c2N)cc1 was read as DENV2 CPE 6.7, SIRT5 inh 0.7 and E-sel inducer -5.1.
Screening CN(C)CC(=O)N1CCCCN2[C@@H](CO)[C@@H](c3ccc(-c4cccnc4)cc3)[C@@H]2C1 returned DENV2 CPE -8.9, SIRT5 inh -1.0 and E-sel inducer -0.2.
CCOC(=O)C1(C)CCCN(C(=O)c2ccccc2)C1 (stereo unspecified) was read as DENV2 CPE 11.9, SIRT5 inh 6.2 and E-sel inducer 0.3.
Screening O=C(N[C@@H]1CC[C@H](CCNS(=O)(=O)c2ccccc2Cl)O[C@H]1CO)c1ccc(F)cc1 returned DENV2 CPE -7.3, SIRT5 inh -1.4 and E-sel inducer 0.2.
`Cc1ccc(S(=O)(=O)Nc2ccc3c(c2)C(=O)N([C@@H](C)CO)C[C@@H](C)[C@H](CN(C)Cc2ccc(C(F)(F)F)cc2)OCCCC[C@@H](C)O3)cc1` gave DENV2 CPE -22.9 and SIRT5 inh 18.5*.
For C[C@@H]1CN([C@H](C)CO)C(=O)c2cc(/C=C/c3ccccc3)cnc2O[C@H]1CN(C)C(=O)Cc1cccnc1 the results were DENV2 CPE -2.9, SIRT5 inh -8.0 and E-sel inducer 0.1.
`C[C@@H]1CN([C@H](C)CO)C(=O)c2cc(NS(=O)(=O)c3cccs3)ccc2O[C@@H](C)CCCCO[C@H]1CN(C)Cc1ccc(Cl)c(Cl)c1` gave DENV2 CPE -35.1, SIRT5 inh 5.4 and E-sel inducer -0.2.
Cc1ccccc1S(=O)(=O)N1CC[C@H]2[C@H](CO)Nc3ccc(-c4cccc(C#N)c4)cc3[C@H]21 was read as DENV2 CPE -23.2 and E-sel inducer -0.9.
C[C@@H]1CN([C@H](C)CO)C(=O)Cc2cc(NS(=O)(=O)c3ccc(F)cc3)ccc2O[C@@H]1CN(C)S(=O)(=O)c1ccc(Cl)cc1 was read as DENV2 CPE -7.6 and E-sel inducer 69.4*.
O=C(O)c1cc(-c2ccc(/C=N/NC(=S)Nc3ccccc3)o2)ccc1Cl was read as DENV2 CPE 2.4 and SIRT5 inh 16.1*.
For Cc1ccc(-c2ccc3c(c2)O[C@@H](CN(C)C)[C@H](C)CN([C@H](C)CO)S3(=O)=O)cc1 the results were DENV2 CPE -2.7, SIRT5 inh 0.4 and E-sel inducer 1.2.
For COc1cccc(-c2ccc3c(c2)[C@@H]2[C@@H](CCN2S(=O)(=O)c2ccccc2C)[C@H](CO)N3C)c1 the results were DENV2 CPE 28.5*, SIRT5 inh 7.5 and E-sel inducer -0.3.
For C[C@@H]1CCCCO[C@H](CN(C)C(=O)NC2CCCCC2)[C@H](C)CN([C@@H](C)CO)C(=O)c2cc(NC(=O)Nc3ccc(C(F)(F)F)cc3)ccc2O1 the results were DENV2 CPE 64.5*, SIRT5 inh 0.6 and E-sel inducer 3.3.
For Cc1ccc(-c2ccc(CN3C(CC(C)C)C(=O)N(Cc4cn(Cc5ccco5)nn4)CCS3(=O)=O)cc2)cc1 (stereo unspecified) the results were DENV2 CPE 0.4, SIRT5 inh -3.3 and E-sel inducer -0.1.
Cc1ccc(CNC(=O)CCc2ccc(S(=O)(=O)NCC(C)C)cc2)cc1 was read as DENV2 CPE 5.1, SIRT5 inh 29.0* and E-sel inducer 0.9.
`C/C=C/c1ccc2c(c1)O[C@H](CN(C)CC1CC1)[C@H](C)CN([C@@H](C)CO)S2(=O)=O` gave E-sel inducer 0.1.
`CC(C)NC(=O)Nc1ccc2c(c1)CC(=O)N([C@H](C)CO)C[C@H](C)[C@H](CN(C)C(=O)Nc1ccccc1)O2` gave DENV2 CPE 13.1, SIRT5 inh 0.2 and E-sel inducer -0.1.
`Cc1cc(C(=O)Nc2cccc3c2O[C@H](CN(C)S(=O)(=O)c2c(C)noc2C)[C@H](C)CN([C@H](C)CO)C3=O)n(C)n1` gave SIRT5 inh 4.2 and E-sel inducer 0.1.
Screening CCc1ccc(OCC(O)CNC(C)(C)C)cc1 (stereo unspecified) returned DENV2 CPE 0.9 and SIRT5 inh 0.8.
`O=C(c1ccccc1F)N1C[C@@H]2[C@H](c3ccccc31)[C@H](CO)N2C(=O)c1cccnc1` gave DENV2 CPE -12.1, SIRT5 inh 0.7 and E-sel inducer 0.1.
For C[C@@H]1CN([C@@H](C)CO)C(=O)Cc2cc(NC(=O)Nc3cccc4ccccc34)ccc2O[C@@H]1CN(C)S(=O)(=O)c1ccccc1 the results were DENV2 CPE 2.0, SIRT5 inh -1.1 and E-sel inducer 0.6.
O=C(NC[C@@H]1N[C@@H](CO)[C@H]1c1ccc(C2=CCCCC2)cc1)c1ccc(F)cc1 was read as DENV2 CPE 51.5*, SIRT5 inh 0.8 and E-sel inducer 0.0.
`CCC(=O)N1C[C@H](O)COC[C@H]2O[C@@H](CC(=O)NCC3CCCCC3)CC[C@@H]21` gave DENV2 CPE 1.2, SIRT5 inh 4.2 and E-sel inducer -0.2.
COCCNC(=O)C[C@@H]1C[C@@H]2c3cc(NC(=O)NC4CCCCC4)ccc3O[C@@H]2[C@H](CO)O1 was read as DENV2 CPE -4.1, SIRT5 inh 0.5 and E-sel inducer -0.1.
`COc1ccc(S(=O)(=O)N(C)C[C@@H]2Oc3c(NC(=O)Nc4ccc5c(c4)OCO5)cccc3C(=O)N([C@H](C)CO)C[C@H]2C)cc1` gave DENV2 CPE -2.5, SIRT5 inh 1.2 and E-sel inducer -0.8.
`COc1ccc(C#Cc2ccc3c(c2)[C@H]2[C@H](CCN2Cc2ccncc2)[C@@H](CO)N3)cc1` gave DENV2 CPE 2.5, SIRT5 inh 6.6 and E-sel inducer 0.7.
C[C@@H]1CN([C@@H](C)CO)S(=O)(=O)c2ccc(C#CC3CC3)cc2O[C@@H]1CN(C)C(=O)c1ccccn1 was read as DENV2 CPE -2.3, SIRT5 inh -3.1 and E-sel inducer 2.5.
CC(C)(C)OC(=O)NCCCCCNC(=O)c1nc[nH]c1C(=O)N1CCc2ccccc2C1 was read as DENV2 CPE -11.9 and E-sel inducer -0.1.
For Cc1ccc(S(=O)(=O)Nc2ccc3c(c2)C(=O)N([C@@H](C)CO)C[C@@H](C)[C@H](CN(C)Cc2ccc(C(F)(F)F)cc2)OCCCC[C@H](C)O3)cc1 the results were DENV2 CPE -25.4 and SIRT5 inh 11.4.
Screening COCCNC(=O)C[C@H]1C[C@H]2c3cc(N(C)C)ccc3O[C@H]2[C@@H](CO)O1 returned DENV2 CPE 0.8, SIRT5 inh -2.1 and E-sel inducer -0.7.
C[C@@H]1CN([C@@H](C)CO)C(=O)c2cc(NS(=O)(=O)c3cccs3)ccc2O[C@@H](C)CCCCO[C@H]1CN(C)Cc1ccccc1 was read as DENV2 CPE 41.9*.
For CC(C)NC(=O)N(C)C[C@@H]1Oc2c(cccc2N(C)C)C(=O)N([C@H](C)CO)C[C@H]1C the results were DENV2 CPE 27.3*, SIRT5 inh -0.1 and E-sel inducer -1.6.
Screening C[C@H]1CN([C@@H](C)CO)S(=O)(=O)c2ccc(C#Cc3ccccc3)cc2O[C@@H]1CN(C)S(=O)(=O)c1cn(C)cn1 returned DENV2 CPE 34.1*, SIRT5 inh 0.2 and E-sel inducer 0.7.
